# Laboratory results as given in ChEMBL document CHEMBL4376860, “Discovery of Novel Dual Poly(ADP-ribose)polymerase and Phosphoinositide 3-Kinase Inhibitors as a Promising Strategy for Cancer Therapy” (J Med Chem, 2020).
# Active and inactive are the calls of the source. The calls are words filed in the database; no cut-off is given here.
# How the values were obtained:
# [1] = molecular target: Poly [ADP-ribose] polymerase 1 (Homo sapiens, UniProt P09874); assay: Inhibition of recombinant human PARP1 using histone as substrate after 1 hr in presence of biotinylated NAD+ by ELISA
# Chain of Poly [ADP-ribose] polymerase 1 (P09874 whole entry): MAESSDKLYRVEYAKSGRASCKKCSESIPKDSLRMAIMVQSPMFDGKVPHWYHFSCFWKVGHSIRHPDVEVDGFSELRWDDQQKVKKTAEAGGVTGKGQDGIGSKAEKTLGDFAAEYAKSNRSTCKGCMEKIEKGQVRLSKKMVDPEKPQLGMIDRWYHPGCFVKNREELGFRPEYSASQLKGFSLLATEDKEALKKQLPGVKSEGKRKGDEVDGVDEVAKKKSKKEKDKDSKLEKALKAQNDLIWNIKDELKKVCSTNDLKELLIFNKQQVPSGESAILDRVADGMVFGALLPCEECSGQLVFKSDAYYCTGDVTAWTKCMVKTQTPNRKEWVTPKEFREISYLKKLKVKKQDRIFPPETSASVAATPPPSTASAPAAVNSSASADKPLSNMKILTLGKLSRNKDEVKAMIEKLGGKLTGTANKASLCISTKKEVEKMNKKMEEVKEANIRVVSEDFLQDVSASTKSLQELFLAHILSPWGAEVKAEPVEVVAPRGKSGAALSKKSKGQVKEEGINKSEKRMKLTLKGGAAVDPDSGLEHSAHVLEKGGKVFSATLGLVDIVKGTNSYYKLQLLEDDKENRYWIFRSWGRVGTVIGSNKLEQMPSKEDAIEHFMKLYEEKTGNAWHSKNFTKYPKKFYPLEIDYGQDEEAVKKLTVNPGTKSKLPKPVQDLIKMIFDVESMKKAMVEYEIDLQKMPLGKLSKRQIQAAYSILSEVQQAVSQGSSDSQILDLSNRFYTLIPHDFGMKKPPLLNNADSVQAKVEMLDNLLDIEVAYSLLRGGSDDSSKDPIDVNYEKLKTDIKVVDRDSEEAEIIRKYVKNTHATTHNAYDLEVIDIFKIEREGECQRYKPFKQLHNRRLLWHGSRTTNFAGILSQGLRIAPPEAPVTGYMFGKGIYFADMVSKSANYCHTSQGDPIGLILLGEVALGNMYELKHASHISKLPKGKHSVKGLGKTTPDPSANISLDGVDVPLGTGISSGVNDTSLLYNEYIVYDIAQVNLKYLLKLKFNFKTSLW
# HCT-116 = assay: Potency index, ratio of BKM120 IC50 to test compound IC50 for antiproliferative activity against human HCT116 cells; format: functional
# HCC1937 [2] = assay: Potency index, ratio of BKM120 IC50 to test compound IC50 for antiproliferative activity against human HCC1937 cells; format: functional
# MDA-MB-468 [3] = assay: Inhibition of PI3K in human MDA-MB-468 cells assessed as reduction in AKT phosphorylation at S473 residue at 1 uM measured after 6 to 72 hrs by Western blot analysis; format: cell-based
# How it was run: (§1)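 MDA-MB-468 cells seeded overnight, then exposed for 6 h; control medium contained 1‰ DMSO. Lysates run on 8–12% SDS-PAGE and transferred to PVDF. Blots blocked in 5% BSA/TBST and probed for pAKT-Ser473/total AKT or pS6-Ser240/total S6, with β-actin as loading control. HRP secondary with ECL detection; bands quantified by densitometry. Three independent experiments.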
# MDA-MB-468 [4] = assay: Inhibition of PI3K in human MDA-MB-468 cells assessed as reduction in pS6 phosphorylation at S240 residue at 1 uM measured after 6 to 72 hrs by Western blot analysis; format: cell-based; how it was run: as §1
# MDA-MB-468 [5] = assay: Inhibition of PI3K in human MDA-MB-468 cells assessed as increase in gammaH2AX foci formation at 1 uM measured after 72 hrs by DAPI staining based immunofluorescence microscopic analysis; format: cell-based
# How it was run: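 MDA-MB-468 cells on coverslips given drugs for 72 h. Fixed in 3% formaldehyde, permeabilized with 0.1% Triton X-100, blocked in 10% FBS/PBS, then rabbit anti-γH2AX (Ser139) overnight at 4 °C. Secondary antibody and DAPI stain followed. About 200 cells scored for foci; a cell was positive with more than 5 foci. Three independent experiments.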
# [6] = Toxicity in BALB/c mouse xenografted with human MDA-MB-468 cells assessed as mortality at 50 mg/kg, ip administered every 2 days for 34 days; format: organism-based; conditions: in vivo
# How it was run: (§2)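 Nude mice bearing subcutaneous right-flank MDA-MB-468 tumours (2 × 10^6 exponential-phase cells implanted). Randomised at about 100 mm³ tumour volume; 6 mice per group. Dosed ip every 2 days for 34 days. Vehicle controls received PBS with 5% DMSO. Body weight and tumour size recorded every 2 days; tumour volume calculated as ab²/2 from caliper diameters.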
# Mus musculus [7] = assay: In vivo inhibition of PI3K in BALB/c mouse xenografted with human MDA-MB-468 cells assessed as reduction in pS6 phosphorylation at S240 residue at 50 mg/kg, ip administered every 2 days for 34 days measured post-last dose by Western blot analysis; format: functional, organism-based
# Mus musculus [8] = assay: In vivo activation of ERK in BALB/c mouse xenografted with human MDA-MB-468 cells assessed as increase in ERK autophosphorylation at T202 residue at 50 mg/kg, ip administered every 2 days for 34 days measured post-last dose by Western blot analysis; format: functional, organism-based
# Mus musculus [9] = assay: In vivo activation of ETS1 in BALB/c mouse xenografted with human MDA-MB-468 cells assessed as increase in ETS1 phosphorylation at Thr38 residue at 50 mg/kg, ip administered every 2 days for 34 days measured post-last dose by Western blot analysis; format: functional, organism-based
# Mus musculus [10] = assay: In vivo inhibition of PI3K in BALB/c mouse xenografted with human MDA-MB-468 cells assessed as reduction in BRCA1 expression at 50 mg/kg, ip administered every 2 days for 34 days measured post-last dose by Western blot analysis; format: functional, organism-based
# Mus musculus [11] = assay: In vivo inhibition of PI3K in BALB/c mouse xenografted with human MDA-MB-468 cells assessed as reduction in BRCA2 expression at 50 mg/kg, ip administered every 2 days for 34 days measured post-last dose by Western blot analysis; format: functional, organism-based
# [12] = molecular target: Poly [ADP-ribose] polymerase 2 (Homo sapiens, UniProt Q9UGN5); assay: Inhibition of recombinant human PARP2 using histone as substrate after 1 hr in presence of biotinylated NAD+ by ELISA
# Chain of Poly [ADP-ribose] polymerase 2 (Q9UGN5 whole entry, canonical isoform): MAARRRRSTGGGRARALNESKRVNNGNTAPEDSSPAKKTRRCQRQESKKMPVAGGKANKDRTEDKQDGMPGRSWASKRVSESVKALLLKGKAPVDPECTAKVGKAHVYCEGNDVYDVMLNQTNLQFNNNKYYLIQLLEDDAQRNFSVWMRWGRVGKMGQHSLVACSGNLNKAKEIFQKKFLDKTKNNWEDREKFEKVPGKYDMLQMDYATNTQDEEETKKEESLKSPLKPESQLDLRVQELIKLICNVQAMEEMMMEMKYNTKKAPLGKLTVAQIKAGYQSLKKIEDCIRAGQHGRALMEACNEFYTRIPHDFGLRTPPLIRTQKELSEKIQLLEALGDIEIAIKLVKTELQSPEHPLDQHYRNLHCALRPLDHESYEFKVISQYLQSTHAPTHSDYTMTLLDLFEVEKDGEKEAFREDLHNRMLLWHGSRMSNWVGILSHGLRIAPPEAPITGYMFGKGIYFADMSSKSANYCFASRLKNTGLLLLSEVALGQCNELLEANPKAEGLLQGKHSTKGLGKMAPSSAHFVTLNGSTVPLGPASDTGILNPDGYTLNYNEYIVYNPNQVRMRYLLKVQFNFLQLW
# [13] = molecular target: Phosphatidylinositol 4,5-bisphosphate 3-kinase catalytic subunit beta isoform (Homo sapiens, UniProt P42338); assay: Inhibition of PI3Kbeta (unknown origin) using PIP2 as substrate measured after 1 hr by ADP-glo plus luminescence assay
# Chain of Phosphatidylinositol 4,5-bisphosphate 3-kinase catalytic subunit beta isoform (P42338 whole entry, canonical isoform): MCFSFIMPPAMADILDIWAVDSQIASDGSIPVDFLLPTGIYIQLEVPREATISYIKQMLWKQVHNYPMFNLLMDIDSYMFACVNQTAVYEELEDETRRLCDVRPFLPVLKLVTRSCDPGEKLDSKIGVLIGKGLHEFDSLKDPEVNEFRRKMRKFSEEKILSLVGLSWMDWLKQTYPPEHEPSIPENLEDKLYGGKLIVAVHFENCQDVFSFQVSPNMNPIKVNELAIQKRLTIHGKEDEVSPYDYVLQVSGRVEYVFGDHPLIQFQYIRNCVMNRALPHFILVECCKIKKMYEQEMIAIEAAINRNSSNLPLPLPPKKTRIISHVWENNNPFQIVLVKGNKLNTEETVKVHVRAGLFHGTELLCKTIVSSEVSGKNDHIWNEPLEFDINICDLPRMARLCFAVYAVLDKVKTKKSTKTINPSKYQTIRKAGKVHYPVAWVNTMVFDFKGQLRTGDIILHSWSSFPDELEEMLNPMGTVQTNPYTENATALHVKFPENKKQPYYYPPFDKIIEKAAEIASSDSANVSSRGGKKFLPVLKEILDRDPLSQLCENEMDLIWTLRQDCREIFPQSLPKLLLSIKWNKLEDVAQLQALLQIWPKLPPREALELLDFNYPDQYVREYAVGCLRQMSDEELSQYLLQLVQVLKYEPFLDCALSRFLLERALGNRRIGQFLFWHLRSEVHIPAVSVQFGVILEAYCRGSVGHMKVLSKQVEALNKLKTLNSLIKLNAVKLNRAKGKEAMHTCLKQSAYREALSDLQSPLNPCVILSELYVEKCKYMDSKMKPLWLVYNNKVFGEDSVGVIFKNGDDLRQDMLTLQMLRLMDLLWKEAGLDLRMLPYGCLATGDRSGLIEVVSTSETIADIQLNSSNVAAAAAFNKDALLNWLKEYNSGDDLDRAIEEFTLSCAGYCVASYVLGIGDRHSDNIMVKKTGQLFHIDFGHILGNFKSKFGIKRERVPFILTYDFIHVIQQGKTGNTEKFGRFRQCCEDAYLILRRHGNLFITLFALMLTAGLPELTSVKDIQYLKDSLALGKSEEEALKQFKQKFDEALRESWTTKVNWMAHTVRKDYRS
# [14] = molecular target: Phosphatidylinositol 4,5-bisphosphate 3-kinase catalytic subunit delta isoform (Homo sapiens, UniProt O00329); assay: Inhibition of PI3Kdelta (unknown origin) using PIP2 as substrate measured after 2 hrs by ADP-glo plus luminescence assay
# Chain of Phosphatidylinositol 4,5-bisphosphate 3-kinase catalytic subunit delta isoform (O00329 whole entry, canonical isoform): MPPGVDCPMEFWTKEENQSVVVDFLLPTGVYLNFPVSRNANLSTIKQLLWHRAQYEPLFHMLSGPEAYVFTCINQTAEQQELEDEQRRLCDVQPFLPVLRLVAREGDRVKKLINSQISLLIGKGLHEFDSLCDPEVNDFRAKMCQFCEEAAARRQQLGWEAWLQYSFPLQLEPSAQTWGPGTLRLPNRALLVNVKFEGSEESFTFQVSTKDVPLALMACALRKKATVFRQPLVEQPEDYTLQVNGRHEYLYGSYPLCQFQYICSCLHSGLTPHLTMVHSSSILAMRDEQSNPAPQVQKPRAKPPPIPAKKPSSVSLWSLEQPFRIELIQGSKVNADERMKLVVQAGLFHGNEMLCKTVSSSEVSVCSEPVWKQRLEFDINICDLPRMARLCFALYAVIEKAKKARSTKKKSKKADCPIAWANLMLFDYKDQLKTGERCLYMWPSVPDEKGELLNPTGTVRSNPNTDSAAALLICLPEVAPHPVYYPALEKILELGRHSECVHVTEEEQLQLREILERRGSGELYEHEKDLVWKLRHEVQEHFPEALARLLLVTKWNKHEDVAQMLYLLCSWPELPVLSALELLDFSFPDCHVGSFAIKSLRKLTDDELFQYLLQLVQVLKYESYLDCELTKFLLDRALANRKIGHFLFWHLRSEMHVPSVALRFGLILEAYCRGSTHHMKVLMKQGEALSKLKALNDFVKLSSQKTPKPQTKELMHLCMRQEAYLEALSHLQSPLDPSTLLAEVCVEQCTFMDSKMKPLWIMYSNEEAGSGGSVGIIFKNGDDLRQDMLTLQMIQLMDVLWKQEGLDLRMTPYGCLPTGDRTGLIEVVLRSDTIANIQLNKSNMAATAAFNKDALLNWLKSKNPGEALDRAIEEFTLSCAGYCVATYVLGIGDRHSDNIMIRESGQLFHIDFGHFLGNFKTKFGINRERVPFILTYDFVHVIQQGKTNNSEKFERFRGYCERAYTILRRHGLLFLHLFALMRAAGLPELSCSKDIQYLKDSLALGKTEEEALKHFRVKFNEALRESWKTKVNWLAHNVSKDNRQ
# How it was run: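 ADP-Glo Plus luminescence assay in 50 µL of 10 mM Tris-HCl pH 7.5 with 25 µM ATP, 9.75 µM PIP2, 4 mM MgCl2, 50 mM NaCl, 0.05% Chaps, 1 mM DTT, 5% glycerol and 2% DMSO. Enzyme: PI3Kα and β at 60 ng/mL, δ at 45 ng/mL. Ten-point 3-fold dilutions from 1 µM. Incubation at room temperature for 1 h (α, β) or 2 h (δ). IC50 by nonlinear regression.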
# [15] = molecular target: Phosphatidylinositol 4,5-bisphosphate 3-kinase catalytic subunit gamma isoform (Homo sapiens, UniProt P48736); assay: Inhibition of PI3Kgamma (unknown origin) using PIP2 as substrate measured after 1 hr by ADP-glo plus luminescence assay
# Chain of Phosphatidylinositol 4,5-bisphosphate 3-kinase catalytic subunit gamma isoform (P48736 whole entry, canonical isoform): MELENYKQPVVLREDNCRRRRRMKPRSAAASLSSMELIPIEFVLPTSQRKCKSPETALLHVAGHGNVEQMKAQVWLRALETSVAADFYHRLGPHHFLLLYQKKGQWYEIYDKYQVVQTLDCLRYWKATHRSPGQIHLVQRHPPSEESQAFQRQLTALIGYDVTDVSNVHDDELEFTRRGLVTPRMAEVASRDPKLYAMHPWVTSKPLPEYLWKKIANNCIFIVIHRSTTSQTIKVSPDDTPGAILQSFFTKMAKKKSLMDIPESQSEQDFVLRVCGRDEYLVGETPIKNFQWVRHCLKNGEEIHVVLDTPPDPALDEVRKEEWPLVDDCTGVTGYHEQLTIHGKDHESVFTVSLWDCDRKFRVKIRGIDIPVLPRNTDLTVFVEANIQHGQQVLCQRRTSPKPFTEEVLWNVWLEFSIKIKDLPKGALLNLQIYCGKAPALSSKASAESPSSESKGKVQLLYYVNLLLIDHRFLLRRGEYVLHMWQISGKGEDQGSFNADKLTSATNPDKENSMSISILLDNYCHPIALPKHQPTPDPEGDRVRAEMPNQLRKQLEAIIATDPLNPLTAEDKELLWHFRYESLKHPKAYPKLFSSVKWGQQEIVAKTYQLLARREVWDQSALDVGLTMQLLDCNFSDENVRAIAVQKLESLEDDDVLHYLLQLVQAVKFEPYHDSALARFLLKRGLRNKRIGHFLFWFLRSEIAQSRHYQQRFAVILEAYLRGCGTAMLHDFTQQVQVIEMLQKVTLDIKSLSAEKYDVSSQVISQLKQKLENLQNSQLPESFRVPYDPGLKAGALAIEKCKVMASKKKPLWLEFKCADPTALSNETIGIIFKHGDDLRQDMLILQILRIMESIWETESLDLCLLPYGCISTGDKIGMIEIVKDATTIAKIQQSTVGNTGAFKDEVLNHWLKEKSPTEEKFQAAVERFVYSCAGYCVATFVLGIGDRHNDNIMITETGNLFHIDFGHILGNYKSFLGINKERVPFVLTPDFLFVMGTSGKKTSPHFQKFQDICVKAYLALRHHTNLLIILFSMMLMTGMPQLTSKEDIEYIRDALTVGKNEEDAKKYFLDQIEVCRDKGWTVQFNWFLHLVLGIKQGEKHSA
# MDA-MB-468 [16] = assay: Induction of apoptosis in human MDA-MB-468 cells assessed as early apoptotic cells at 1 uM measured after 72 hrs in presence of PARP inhibitor olaparib by Annexin V-FITC/propidium iodide staining based flow cytometry (reference value: 3.88%); format: functional
# MDA-MB-468 [17] = assay: Induction of apoptosis in human MDA-MB-468 cells assessed as late apoptotic cells at 1 uM measured after 72 hrs in presence of PARP inhibitor olaparib by Annexin V-FITC/propidium iodide staining based flow cytometry (reference value: 0.78%); format: functional
# [18] = Toxicity in BALB/c mouse xenografted with human MDA-MB-468 cells assessed as mortality at 27.5 mg/kg, ip administered every 2 days for 34 days; format: organism-based; conditions: in vivo; how it was run: as §2
# [19] = Toxicity in BALB/c mouse xenografted with human MDA-MB-468 cells assessed as mortality at 50 mg/kg, ip administered every 2 days for 34 days in presence of PARP inhibitor olaparib; format: organism-based; conditions: in vivo; how it was run: as §2
# HCC1937 [20] = assay: cells; conditions: Homo sapiens, HCC1937, 168 h, read-out: pIC50 (converted)
# MDA-MB-231 = assay: cells; conditions: Homo sapiens, MDA-MB-231, 168 h, read-out: pIC50 (converted)
# MDA-MB-468 [21] = assay: cells; conditions: Homo sapiens, MDA-MB-468, 168 h, read-out: pIC50 (converted)
# BXPC-3 = assay: cells; conditions: Homo sapiens, BXPC-3, 168 h, read-out: pIC50 (converted)
# CAKI-1 = assay: cells; conditions: Homo sapiens, CAKI-1, 168 h, read-out: pIC50 (converted)
compound,measurement,setting,value
Nc1cc(C(F)(F)F)c(-c2nc3c(c(N4CCOCC4)n2)CCN(C(=O)c2cc(Cc4n[nH]c(=O)c5ccccc45)ccc2F)C3)cn1,IC50,[1],6.03 nM
same,Ratio IC50,HCT-116,>=4
same,Ratio IC50,HCC1937 [2],>=4
same,inhibition,MDA-MB-468 [3],Active
same,inhibition,MDA-MB-468 [4],Active
same,inhibition,MDA-MB-468 [5],Active
same,Activity,[6],Non-Toxic
same,inhibition,Mus musculus [7],Active
same,Activity,Mus musculus [8],Active
same,Activity,Mus musculus [9],Active
same,inhibition,Mus musculus [10],Active
same,inhibition,Mus musculus [11],Active
same,IC50,[12],3.63 nM
same,IC50,[13],288 nM
same,IC50,[14],7.41 nM
same,IC50,[15],832 nM
Nc1cc(C(F)(F)F)c(-c2cc(N3CCOCC3)nc(N3CCOCC3)n2)cn1 [BUPARLISIB],Activity,MDA-MB-468 [16],9.21%
same,Activity,MDA-MB-468 [17],7.84%
same,Activity,[18],Non-Toxic
same,Activity,[19],Non-Toxic
same,IC50,HCC1937 [20],1700 nM
same,IC50,MDA-MB-231,1580 nM
same,IC50,MDA-MB-468 [21],1290 nM
same,IC50,BXPC-3,2450 nM
same,IC50,CAKI-1,1860 nM
